Screening data (PubChem BioAssay)
Compounds with a hit are over-represented: about 1.9% of the library has one in this group of screens.
pCIP destab – p/CIP protein destabilization; actives 0.01% (n = 290,000); decrease of EGFP signal, % at 10 µM; F442A p/CIP-EGFP cells, EGFP fluorescence, 16 h;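 active means EGFP signal decrease of at least 30% at 10 µM or well 3 SD below plate mean, unless failing retest; inactive means the rest, including hits failing retest or dose response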
Target sequence (Q05BA5 1-1403): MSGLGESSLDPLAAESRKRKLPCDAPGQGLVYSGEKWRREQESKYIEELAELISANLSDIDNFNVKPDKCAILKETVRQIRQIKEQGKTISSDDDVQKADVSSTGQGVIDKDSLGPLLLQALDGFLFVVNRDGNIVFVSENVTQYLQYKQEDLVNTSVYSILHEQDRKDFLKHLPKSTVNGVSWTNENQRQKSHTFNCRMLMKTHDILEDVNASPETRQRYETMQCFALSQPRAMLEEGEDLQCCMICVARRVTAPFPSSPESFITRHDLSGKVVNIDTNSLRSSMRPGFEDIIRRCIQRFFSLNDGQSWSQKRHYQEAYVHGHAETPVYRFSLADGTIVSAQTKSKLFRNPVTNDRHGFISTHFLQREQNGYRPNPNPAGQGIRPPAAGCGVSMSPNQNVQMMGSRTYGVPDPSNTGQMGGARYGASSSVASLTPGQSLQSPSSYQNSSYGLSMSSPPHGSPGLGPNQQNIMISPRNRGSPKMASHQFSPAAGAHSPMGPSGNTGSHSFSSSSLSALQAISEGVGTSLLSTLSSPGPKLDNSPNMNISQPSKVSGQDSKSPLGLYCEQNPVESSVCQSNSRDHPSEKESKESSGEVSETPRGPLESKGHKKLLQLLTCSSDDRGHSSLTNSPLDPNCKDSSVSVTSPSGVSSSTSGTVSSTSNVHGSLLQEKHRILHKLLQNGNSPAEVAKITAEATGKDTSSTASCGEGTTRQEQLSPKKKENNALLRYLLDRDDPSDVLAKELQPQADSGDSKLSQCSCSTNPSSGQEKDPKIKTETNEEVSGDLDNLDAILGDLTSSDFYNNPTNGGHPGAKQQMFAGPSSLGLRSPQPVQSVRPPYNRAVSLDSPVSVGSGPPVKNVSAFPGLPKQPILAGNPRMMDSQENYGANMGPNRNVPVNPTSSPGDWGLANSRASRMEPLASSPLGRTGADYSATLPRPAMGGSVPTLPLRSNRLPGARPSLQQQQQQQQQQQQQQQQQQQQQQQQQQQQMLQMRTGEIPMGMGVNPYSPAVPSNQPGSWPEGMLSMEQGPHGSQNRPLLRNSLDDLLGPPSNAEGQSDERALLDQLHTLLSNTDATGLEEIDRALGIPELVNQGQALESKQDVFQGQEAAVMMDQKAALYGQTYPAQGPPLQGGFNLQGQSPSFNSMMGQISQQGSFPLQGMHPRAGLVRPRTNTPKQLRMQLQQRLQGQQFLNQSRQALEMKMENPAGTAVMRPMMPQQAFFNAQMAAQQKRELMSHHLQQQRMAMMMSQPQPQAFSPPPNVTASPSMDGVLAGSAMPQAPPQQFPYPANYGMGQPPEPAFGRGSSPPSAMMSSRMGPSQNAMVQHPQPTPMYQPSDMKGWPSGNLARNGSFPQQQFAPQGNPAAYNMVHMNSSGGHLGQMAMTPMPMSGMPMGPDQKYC
Fh CTSL1 inh – counter-screen for PFM18AAP inhibitors: inhibitors of F. hepatica cathepsin L1 | inhibition, % at 5.96 µM | recombinant F. hepatica cathepsin L1, Z-Leu-Arg-MCA fluorescence | AID 1906 | actives 0.49% (n = 300,000);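 active means inhibition above the mean of all tested compounds plus 3 SD, set per screening campaign, cut at about 17% in these data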
VIM-2 inhibitor – blocks Pseudomonas aeruginosa VIM-2 metallo-beta-lactamase; purified VIM-2, nitrocefin hydrolysis, epi-absorbance fluorescence; inhibition, % at 5.6 µM; actives 0.89% (n = 290,000);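 active means inhibition above the mean of all tested compounds plus 3 SD, cutoff set per screening run, cut at about 7.5% in these data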;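 further: red hydrolysis product quenches plate fluorescence so inhibitors raise well fluorescence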
UBC9 SUMO inh – inhibitors of human SUMOylation (UBC9) | P63279 | inhibition, % at 35 µM | actives 0.36% (n = 290,000) | HTRF SUMOylation assay, SAE1/SAE2 + UBC9, in vitro; in the data active means inhibition above about 50%, passing the limit was not always enough; inconclusive means no clear call, values can overlap the other calls
IMP-1 inh – inhibitors of Pseudomonas aeruginosa IMP-1 metallo-beta-lactamase. purified IMP-1, nitrocefin hydrolysis, epi-absorbance fluorescence. inhibition, % at 5.6 µM. actives 0.45% (n = 290,000);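 active means inhibition above the mean plus 3 SD of all compounds in the same screening run, cut at about 4.5% in these data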
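Test system: recombinant IMP-1 enzyme, purified / Medium: HEPES buffer pH 7.1 with ZnSO4 and Brij 35 / Doses: single dose, 5.6 µM / Times: 25 °C, 15 min preincubation, 25 min reaction / Detection: Epi-absorbance via hydrolysed-nitrocefin quenching of white-plate fluorescence, 480/530 nm, EDTA stop / Evaluation: percent inhibition from optical density relative to buffer-blank wells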
T cell modulator – T cell immune modulators affecting CD8 T cell-vesicle binding. actives 0.068% (n = 330,000). 2C CD8+ T cell-vesicle binding, flow cytometry; active compounds read low. response (vesicle binding), % at 7 µM;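 active means response, share of CD8 T cells binding vesicles, and their 90th percentile fluorescence all below set limits, cut at about 80% in these data, passing the limit was not always enough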;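 further: values below 100% mean blocked vesicle binding to the CD8+ T cells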
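Test system: purified 2C TCR transgenic mouse naive CD8+ T cells. Probe or stimulus: QL9-peptide-loaded Drosophila micro-vesicles bearing Ld, ICAM-1 and B7-1. Incubation: binding step 1.5 h, 37 °C, antibody labelling 20 min, ice. Measured by: flow cytometry of vesicle-bound cells.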
A number is an active result; – = inactive; ? = inconclusive; · = not tested or not shown.

SMILES	pCIP destab	Fh CTSL1 inh	VIM-2 inhibitor	UBC9 SUMO inh	IMP-1 inh	T cell modulator
CC1=NNC(=O)C1Cc1ccc(F)cc1 (stereo not given)	–	–	8.4	–	–	–
CCCCNC(=S)NC(C)(C)CO	–	–	–	–	–	–
CCC(C)(C)NC(=O)C1CCCN(S(=O)(=O)c2ccc3c(c2)CC(C)N3C(=O)C2CC2)C1 (stereo not given)	–	–	–	–	–	–
COC(=O)c1ccc(NC(=O)c2ccc(NC(=O)c3ccco3)cc2)cc1	–	–	–	–	4.7	–
COc1cc(OC)cc(C(=O)NC(=S)Nc2cccnc2)c1	–	–	–	–	–	–
CC(=O)NC(=S)Nc1ccccc1C(=O)Nc1ccccc1	–	–	–	–	28.4	–
Cc1ccc(-c2nn(CC(=O)NCCN3CCOCC3)c(=O)c3ccccc23)cc1	–	–	–	–	–	–
COc1ccc2nc(N3C(=O)CC(C(C)c4ccccc4)C3=O)sc2c1 (stereo not given)	–	–	–	–	7.9	–
CCOC(=O)c1ccc(N2CN(C3CCCCC3)CNC2=S)cc1	–	–	–	–	7.2	–
CCN(C(=S)Nc1cccnc1)c1cccc2ccccc12	–	–	–	99.5	–	–
CCCN(C(=O)CCCSc1nc2ccccc2[nH]1)c1c(N)n(Cc2ccccc2)c(=O)[nH]c1=O	·	19	·	·	·	–
CC(=O)N(\C=C/C=C/C=C1\Sc2ccccc2C1=O)c1ccccc1	–	–	–	69.3	–	–
Clc1ccc(N2COC3c4cccc5cccc(c45)C32)cc1 (stereo not given)	–	–	–	–	–	–
COC(=O)CCSCC(=O)N1N=C(c2ccc(OC)cc2)CC1c1cccc(OC)c1OC (stereo not given)	–	–	–	–	–	–
CCc1ccccc1NC(=O)CSc1nnc([C@@H](N)Cc2ccccc2)o1	–	68.1	–	–	–	–
O=C(c1cccc(Br)c1)N1CCN(c2ccc(N3CCOCC3)nn2)CC1	·	18	·	·	·	–
COc1ccc(Cn2c(-c3ccc(OC)cc3)n[nH]c2=S)cc1	–	–	11	–	–	–
Cc1ccccc1NC(=O)c1cc2c(=O)n3cccc(C)c3nc2s1	–	–	9.2	–	–	–
CCN(c1ccccc1)S(=O)(=O)c1ccc(OC)c(NC(=O)C2CC(=O)N(Cc3ccccc3)C2)c1 (stereo not given)	–	–	–	–	–	–
Nc1c(N(CCC2=CCCCC2)C(=O)C2CC2)c(=O)[nH]c(=O)n1Cc1ccccc1	–	–	–	–	–	–
CC(C)CN(C(=O)C1CCC1)c1c(N)n(Cc2ccccc2)c(=O)[nH]c1=O	·	·	·	·	·	–
COC(=O)C1CCCN1C(=O)c1cccs1 (stereo not given)	–	–	–	–	–	–
Cc1nc2ccc(-c3nc4cc(N)ccc4o3)cc2[nH]1	–	–	–	53	–	–
Cc1ccc(NC(=O)COC(=O)c2ccc([N+](=O)[O-])s2)c(C)c1	–	28	–	–	–	–
O=[N+]([O-])c1ccc(/C=N\NS(=O)(=O)c2ccc(F)cc2)o1	–	20.1	–	–	–	–
SMILES	pCIP destab	Fh CTSL1 inh	VIM-2 inhibitor	UBC9 SUMO inh	IMP-1 inh	T cell modulator
CCN1CCN(CCCNC(=O)c2ccc3c(c2)N(Cc2ccccc2)CCS3)CC1	–	42	–	–	–	–
CC1=CC(=O)c2c(O)ccc(O)c2C1=O	–	18	–	90	5.3	–
COc1cccc(-c2cc(C(=O)N3CCN(C(=O)c4ccco4)CC3)on2)c1	–	–	–	–	–	–
CCOc1ccc(Nc2cc(C)c3ccccc3n2)cc1	–	–	–	–	–	–
Cc1nnc2ccc(-c3cccc(NC(=O)c4ccc(Br)o4)c3)nn12	–	–	10.2	–	–	–
O=C(C1=C(O)C(=O)N(Cc2cccnc2)C1c1cccc(Oc2ccccc2)c1)c1ccco1 (stereo not given)	·	·	·	·	·	–
N#Cc1c(N)n(-c2cccc(C(=O)O)c2)c2nc3ccccc3nc12	–	–	–	60	–	–
COc1ccccc1NS(=O)(=O)c1cccc(C(=O)N/N=C/c2ccc(C)o2)c1	–	–	–	–	–	–
Cc1sc(-c2ccncc2)nc1OC(=O)c1cc(Cl)cc(Cl)c1	–	–	–	–	5.7	–
Cc1cc(C)cc(NC(=O)COC(=O)c2cccc(S(=O)(=O)N3CCCCC3)c2)c1	·	·	·	·	·	–
N#C/C(=C/c1cn(CC(=O)O)c2ccccc12)C(=O)NCc1ccccc1	74.7	–	–	–	–	–
Cn1c(C(=O)NCCCN2CCN(c3ccccc3F)CC2)cc2c(=O)[nH]c3ccccc3c21	–	–	10.7	–	–	–
CCCOc1ccc(N2C(=O)CC(N(Cc3ccco3)C(=O)CC)C2=O)cc1 (stereo not given)	–	–	–	–	–	–
O=C1C(Cl)=C(Nc2ccccc2O)C(=O)N1c1ccccc1	–	73	9.3	–	–	–
CCOC(=O)C1C(=O)NC(c2ccccc2)=NC1c1cccc(Br)c1 (stereo not given)	–	21.8	–	–	–	–
O=S(=O)(c1ccccc1)N1CCN(CCO)CC1	–	–	–	–	–	–
C=CCN(CC=C)Cc1c(C)[nH]c2ccc(C(=O)OCC)cc2c1=O	–	20.1	–	–	–	–
CCC1CCCCN1CCCNC(=O)c1cc2c(=O)[nH]c3ccccc3c2n1C (stereo not given)	–	–	8.9	–	–	–
CCOc1ccc(NC(=S)Nc2cccc3ccccc23)cc1	–	–	–	–	–	–
O=C(COc1ccc2c(-c3ccccc3)cc(=O)oc2c1)NCCCN1CCOCC1	–	–	–	–	–	–
CCOC(=O)C1CCN(C(=O)NS(=O)(=O)c2ccc(C)cc2)CC1	–	–	–	–	9.6	–
CCc1ccc(C2NC(=O)c3ccccc3O2)cc1 (stereo not given)	–	–	–	–	–	–
Cc1ccc(/C=C/C(=O)NCc2cccs2)o1	–	37	–	–	–	–
CCOc1ccc(CCNC(=O)C2CC=CCC2C(=O)OC(C)C)cc1OCC (stereo not given)	–	–	–	–	–	–
Cc1nnc2ccc(-c3cccc(NC(=O)c4ccc(Cl)nc4)c3)nn12	–	–	–	–	–	–
Cc1ccc2nc(C)cc(N/N=C/c3ccccc3O)c2c1	–	–	–	–	–	–
O=C(COC(=O)CNC(=O)C1CCCCC1)Nc1ccc(Cl)cc1F	–	33.5	–	–	–	–
COc1ccc(-c2cc(=O)oc3c(C)c(OC(C)C(=O)NCc4ccccn4)ccc23)cc1 (stereo not given)	–	–	–	–	–	–
